In this assay the test system is HL-60. The experiment in a line: Growth inhibition of human HL60 cells after 3 days by MTT assay. It counts as functional, cell-based. Conditions: HL-60, 72 h. The essentials: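 HL-60 human leukemia cells, […], seeded at 4000-5000 cells/well and […] before compound addition. Compounds tested at 0.01, 0.1, 1, 10 and 100 µg/mL for 3 days. MTT (5 mg/mL) added, formazan dissolved in DMSO after 4 h, OD read at 570 nm. Growth inhibition (%) = (OD_control − OD_treated)/OD_control × 100. Doxorubicin served as positive control.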
A general note: Tetrazolium assays rely on reduction of a dye to a coloured formazan, in cell work by metabolically active cells.

SMILES strings stand for the structures. Some results are limits rather than exact numbers.

Regarding `OC/C=C\C#CC#CC/C=C\CCCCCCCCO`, the IC50 – broadly, the midpoint of a concentration-inhibition curve – was over 10 µM.

The compound `CCCCCC/C=C/C=C/C#CC#C/C=C\CO` registered an IC50 of 11 µM.

The compound `CCCCCCC/C=C\CC#CC#C/C=C\CO` yielded an IC50 of 11 µM.

In turn, `CCCCC/C=C\CC#CC#C/C=C\CO` yielded an IC50 of 11 µM.

`CC(=O)OC/C=C/C=C/C#CC/C=C\CCCCCCCCOC(C)=O` showed an IC50 of over 10 µM.

`CCCCCC/C=C/C=C/C#C/C=C/C=C/COC(C)=O` came in with an IC50 of 11 µM.

In turn, `CCCCCCC/C=C\CC#C/C=C/C=C/COC(C)=O` yielded an IC50 of 11 µM.

Consider `OC/C=C/C=C/C#CC/C=C\CCCCCCCCO`, for which the IC50 was over 10 µM.

In turn, `CCCC/C=C/C=C/C#CC#C/C=C\CO` showed an IC50 of 11 µM.

Regarding `CCC[C@H](O)CC/C=C/C=C/C#CC#C/C=C\COC(C)=O`, 9.4 µM corresponded to half-maximal inhibition (IC50).

Compound `CCC[C@H](CC/C=C/C=C/C#CC#C/C=C\CO)OC(C)=O` [ACETYLBUPLEUROTOXIN] displayed an IC50 of 11 µM.

`CCCC(=O)CC/C=C/C=C/C#CC#C/C=C\CO` [BUPLEURONOL] gave an IC50 of 11 µM.

`CCC[C@H](O)CC/C=C/C=C/C#CC#C/C=C\CO` [BUPLEUROTOXIN]: the midpoint of inhibition, the IC50, lay at 4.9 µM.

For the origin of these results see ChEMBL document CHEMBL1154823, “Polyacetylenes from Bupleurum longiradiatum” (J Nat Prod, 2009).
